Experimental data collected from several papers.
Compare with care: the assays were run in different laboratories.
DHFR: Dihydrofolate reductase (DHFR, Homo sapiens, UniProt P00374)
Tmem97: Sigma intracellular receptor 2 (Tmem97, Rattus norvegicus, UniProt Q5U3Y7)

CC(C)OC(=O)CNc1cccc(CN(Cc2ccc(-n3cccn3)cc2)S(=O)(=O)c2cccnc2)n1
inhibition (Rho-associated protein kinase 2 (ROCK2, Homo sapiens, UniProt O75116); enzyme activity; inhibitor; 10 µM): ≥ 50%

Cc1cc([C@@H](C)Nc2ccccc2C(=O)O)c2nc(N3CCC(F)(F)CC3)c(C#N)c(=O)n2c1
remaining binding (Casein kinase I isoform delta (CSNK1D, Homo sapiens, UniProt P48730); binding; competition with immobilised ligand; 10 µM): 100%

CNc1ncc2c(/C=C/C(=O)N3CCC(OC)CC3)nn(Cc3cccc(C(F)(F)F)c3)c2n1
remaining activity (Activin receptor type-2B (ACVR2B, Homo sapiens, UniProt Q13705); enzyme activity; inhibitor; radiometric; 1 µM): 119%

C=CC(=O)N1CCC(COCC(=O)N2CCN(c3nc(-c4cnc(N)nc4C(F)F)nc(N4CCOC[C@@H]4C)n3)CC2)CC1
remaining binding (BMP-2-inducible protein kinase (BMP2K, Homo sapiens, UniProt Q9NSY1); binding; competition with immobilised ligand; 1 µM): 90%

S=C(NN=Cc1ccc(N2CCCCC2)cc1)Nc1ccccc1
inhibition (DHFR; enzyme activity; inhibitor; 500 µM): 90.1%

C[C@H]1c2nc3ccccc3c(-c3ccccc3)c2[C@H]2C[C@@H]1N(Cc1ccccc1)C[C@]2(C)O
inhibition (Tmem97; ligand displacement; radioligand; 1 µM): 0%

S=C(NN=Cc1ccc(N2CCCCC2)cc1)Nc1c(Cl)cccc1Cl
inhibition (DHFR; enzyme activity; inhibitor; 500 µM): 83.2%

COc1ccc(CN2C[C@](C)(O)[C@@H]3C[C@H]2[C@@H](C)c2nc4ccccc4c(-c4ccccc4)c23)cc1
inhibition (Tmem97; ligand displacement; radioligand; 1 µM): 0%

Cc1ccc(CNC(=S)NN=Cc2ccc(N3CCCCC3)cc2)cc1
inhibition (DHFR; enzyme activity; inhibitor; 500 µM): 81.4%

COc1cc([C@@H]2c3cc4c(cc3[C@@H](O[C@@H]3O[C@@H]5CO[C@@H](C)O[C@H]5[C@H](O)[C@H]3O)[C@H]3COC(=O)[C@H]23)OCO4)cc(OC)c1O
inhibition (DNA topoisomerase 2-alpha (TOP2A, Homo sapiens, UniProt P11388); enzyme activity; inhibitor; 31.5 µM): 0%

Cc1ccc(NC(=S)NN=Cc2ccc(N3CCCCC3)cc2)cc1
inhibition (DHFR; enzyme activity; inhibitor; 500 µM): 84.4%

COc1cc(-c2cncc3c2CN(C)Cc2cc(N4CCNCC4)ccc2-3)cc(OC)c1OC
remaining activity (Serine/threonine-protein kinase MRCK gamma (CDC42BPG, Homo sapiens, UniProt Q6DT37); enzyme activity; inhibitor; 1 µM): 102%
